ChEMBL document CHEMBL5329148, “Visible and NIR light photoactivatable o-hydroxycinnamate system for efficient drug release with fluorescence monitoring” (RSC Med Chem, 2023)

Experiments:
[1] = (§1) Dark toxicity in human A549 cells assessed as reduction in cell viability incubated for 72 hrs by MTT assay; format: cell-based; settings: A549 cells
In short: (§2)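 Cells seeded at 9000/well in DMEM with 10% FBS, grown 24 h at 37 °C in 5% CO2. Compound in medium with ≤1% DMSO for 1 h at 37 °C in the dark, washed twice with PBS, kept unirradiated, then incubated 72 h in the dark. MTT (5 mg mL-1 stock) added for 2 h at 37 °C, formazan dissolved in DMSO, absorbance read at 570 nm.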

[2] = system: MCF7; assay: Photocytotoxicity in human MCF7 cells assessed as reduction in cell viability preincubated for 1 hr followed by visible light irradiation for 30 mins and measured after 72 hrs by MTT assay; format: functional, cell-based; settings: MCF7, light or radiation study
In short: (§3)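 A549 or MCF7 cells (9000/well, grown 24 h) were given compound in medium with ≤1% DMSO for 1 h at 37 °C in the dark, washed twice and placed in PBS. They were irradiated with 400–700 nm light (11 mW) for 10, 20 or 30 min, then incubated 72 h in the dark. Viability was read by MTT (2 h, 37 °C), with formazan in DMSO at 570 nm. Unirradiated wells served as dark control.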

[3] = Dark toxicity in human MCF7 cells assessed as reduction in cell viability incubated for 72 hrs by MTT assay; format: cell-based; in short: as §2
[4] = system: A549; assay: Photocytotoxicity in human A549 cells assessed as reduction in cell viability preincubated for 1 hr followed by two-photon NIR light irradiation for 10 mins and measured after 72 hrs by MTT assay; settings: A549, light or radiation study
[5] = system: A549; assay: Photocytotoxicity in human A549 cells assessed as reduction in cell viability preincubated for 1 hr followed by visible light irradiation for 30 mins and measured after 72 hrs by MTT assay; format: functional, cell-based; settings: for IC50: A549, light or radiation study; in short: as §3
[6] = Drug release in 1: 9 DMSO/PBS at pH 4 at 50 uM under visible light irradiation upto 20 mins by emission spectroscopy; format: ADME; settings: buffer, pH 4, 20 min
In short: (§4)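 Drug release was measured across pH 4–9. Solutions of 50 µM in 1:9 DMSO/buffer were irradiated with 400–700 nm light (11 mW) at 2 cm and 25 °C, in 2-min steps over 0–20 min. Release was taken from coumarin reporter emission (ex 385 nm, em 475 nm). A dark control received no light.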

[7] = system: A549; assay: Photocytotoxicity in human A549 cells assessed as reduction in cell viability at 10 uM preincubated for 1 hr followed by two-photon NIR light irradiation for 10 mins and measured after 72 hrs by MTT assay; format: functional; settings: time 4390 min, 73.17 h
In short: (§5)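 A549 cells (9000/well) were treated with compound for 1 h at 37 °C in the dark, then moved to PBS. They were irradiated with a two-photon femtosecond laser (800 nm, 50 mW) for 0, 5, 10, 15 or 20 min, then incubated 72 h in the dark in medium. Viability was read by MTT over 2 h, with formazan in DMSO at 570 nm. Unirradiated wells served as dark control.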

[8] = Drug release in 1: 9 DMSO/PBS at pH 9 at 50 uM under visible light irradiation upto 20 mins by emission spectroscopy; format: ADME; settings: buffer, pH 9, 20 min; in short: as §4
[9] = Drug uptake in human A549 cells at 10 uM incubated for 1 hr by FACS analysis; format: ADME, cell-based; settings: a549, 1 h
In short: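 A549 cells (1.5 × 10^5/well) were washed and given 10 µM compound in medium with 1% DMSO for 0, 0.5, 1 or 2 h at 37 °C. They were irradiated in PBS with visible light (400–700 nm, 11 mW) for 10 min, then trypsinized and resuspended in HBSS. Blue coumarin fluorescence was read by flow cytometry on about 10000 cells.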

[10] = Lipophilicity, logP of compound in n-Octanol/water; format: physicochemical
[11] = system: A549; assay: Photocytotoxicity in human A549 cells assessed as reduction in cell viability at 10 uM preincubated for 1 hr followed by two-photon NIR light irradiation for 5 mins and measured after 72 hrs by MTT assay; format: functional; settings: time 4385 min, 73.08 h; in short: as §5
[12] = system: A549; assay: Photocytotoxicity in human A549 cells assessed as reduction in cell viability at 5 uM preincubated for 1 hr followed by visible light irradiation upto 30 mins and measured after 72 hrs by MTT assay; format: functional, cell-based; settings: time 73.5 hrs, TDE = time-dependent effect; in short: as §3
[13] = system: A549; assay: as §1; format: cell-based; settings: a549, 72 h, time 72 hrs; in short: as §2
[14] = system: A549; assay: Induction of mitochondrial membrane depolarization in human A549 cells after 30 mins by JC-1 dye staining based FACS analysis (reference value: 5.3 +/- 1.1 %); format: functional; settings: 0.5 h
[15] = system: A549; assay: Induction of mitochondrial membrane depolarization in human A549 cells after 1 hr by JC-1 dye staining based FACS analysis (reference value: 5.3 +/- 1.1 %); format: functional
[16] = system: A549; assay: Photo-induced drug release in human A549 cells assessed as increase in blue fluorescence at 10 uM incubated for 1 hr prior to PBS washout followed by visible light irradiation for 2 mins and further incubated for 10 mins by fluorescence imaging analysis; format: ADME, cell-based; settings: a549, 1 h
In short: (§6)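 A549 cells (2 × 10^5/well, seeded a day before) received 10 µM compound for 1 h at 37 °C in the dark and were washed with cold PBS. They were irradiated with 400–700 nm light (11 mW) for 0, 2, 5, 10, 15, 20 or 30 min, then held 10 min. Blue-channel fluorescence was imaged and given as the mean of 30 cells, fitted to an exponential.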

[17] = system: A549; assay: Photocytotoxicity in human A549 cells assessed as reduction in cell viability at 10 uM preincubated for 1 hr followed by two-photon NIR light irradiation for 20 mins and measured after 72 hrs by MTT assay; format: functional; settings: time 4400 min, 73.33 h; in short: as §5
[18] = Drug release in 1: 9 DMSO/PBS at pH 7 at 50 uM under visible light irradiation upto 20 mins by emission spectroscopy; format: ADME; settings: buffer, pH 7, 20 min; in short: as §4
[19] = system: A549; assay: Photo-induced drug release in human A549 cells assessed as increase in blue fluorescence at 10 uM incubated for 1 hr prior to PBS washout followed by visible light irradiation and further incubated for 10 mins by fluorescence imaging analysis; format: ADME, cell-based; settings: a549, 1 h, TDE = time-dependent effect; in short: as §6
[20] = Drug localization in human A549 cells mitochondria at 10 uM incubated for 1 hr prior to PBS washout followed by visible light irradiation for 10 mins by inverted fluorescence microscopy analysis; format: ADME; settings: a549, 1 h
In short: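 A549 cells were loaded with 10 µM compound in complete DMEM for 1 h at 37 °C, washed, and irradiated in PBS with 400–700 nm light (11 mW) for 10 min. Mito Red (100 nM, 15 min) was added before a PBS wash. Coumarin signal was imaged at ex/em 350/460 nm and Mito Red at 550/580 nm. Overlap was taken from a scatter plot as Pearson's correlation coefficient.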

[21] = system: A549; assay: Dark toxicity in human A549 cells assessed as reduction in cell viability upto 20 uM incubated for 72 hrs by MTT assay; format: cell-based; settings: a549, 72 h; in short: as §2

With `Nc1ccn([C@@H]2O[C@H](CO)[C@@H](O)C2(F)F)c(=O)n1` [GEMCITABINE] the IC50 at 72 h [1] was 750 nM, the IC50 [2] was 1.36 µM and the IC50 at 72 h [3] was 1460 nM. It also gave an IC50 [4] of 0.8 µM and an IC50 [5] of 650 nM.
With `CCN(CC)c1ccc(/C=C/C(=O)OC[C@H]2O[C@@H](n3ccc(N)nc3=O)C(F)(F)[C@@H]2O)c(O)c1` the Drug metabolism [6] was “Active”, the Activity [7] was 47% and the Drug metabolism [8] was “Active”. For the same compound, the Drug uptake [9] was “Active”, the logP [10] was 2.1 and the Activity [11] was 35%. The Activity [12] was “Tde”, the Activity [13] was “Non-Toxic” and the IC50 [2] was 5.45 µM. The Activity [14] was 13.9%, the Activity [15] was 82.3% and the IC50 [4] was 12.5 µM. The Drug metabolism [16] was “Metabolite_Detected”, the Activity [17] was 57% and the Drug metabolism [18] was “Active”. The IC50 [5] was 5050 nM, the Activity ([5]; time 73.5 hrs) was “Dose-Dependent Effect” and the Drug metabolism [19] was “Tde”. For the same compound, the Drug uptake [20] was “Active” and the Activity [21] was “Non-Toxic”.
